Reference: ChEMBL document CHEMBL1138950, “Benzimidazole derivatives bearing substituted biphenyls as hepatitis C virus NS5B RNA-dependent RNA polymerase inhibitors: structure-activity relationship studies and identification of a potent and highly selective inhibitor JTK-109” (J Med Chem, 2006)

Columns and labels:
Huh-5-2 = assay: Viability of Huh5-2 cells by MTT assay; assay type: functional; details: Homo sapiens
[1] = Therapeutic index, CC50 for viability of Huh5-2 cells/EC50 for inhibition of HCV subgenomic RNA replication; assay type: cell-based, Huh-5-2; details: human, read-out: Ratio CC50/EC50
[2] = Plasma concentration in rat at 30 mg/kg, po after 2 hrs; assay type: ADME, organism-based; parameters: dose 30 mg/kg, route oral
How it was run: (§1)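 Rats dosed orally at 30 mg/kg; plasma sampled at 1 and 2 h; n = 2 or 3.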

Hepatitis C virus = assay: Inhibition of HCV subgenomic RNA replication in Huh5-2 cells after 48 hrs by replicon assay; assay type: functional, organism-based, Hepacivirus hominis; details: Huh-5-2, 48 h
How it was run: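 Huh-5-2 cells (Huh-7-derived, genotype 1b subgenomic replicon with luciferase reporter) seeded at 5 × 10^3 per well in DMEM with 10% FBS, 37 °C, 5% CO2; compounds added next day, 48 h exposure; luciferase activity read. EC50 is the concentration reducing replication by 50%. Triplicate, mean of three experiments.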

[3] = Plasma concentration in rat at 30 mg/kg, po after 1 hr; assay type: ADME, organism-based; parameters: dose 30 mg/kg, route oral; how it was run: as §1
[4] = target: RNA-directed RNA polymerase (Hepacivirus hominis, UniProt O39930); assay: Inhibition of HCV 1b BK six His-tagged C-terminal truncated 544 amino acid NS5B RNA dependent RNA polymerase; parameters: species or system Hepatitis C virus subtype 1b
Chain of RNA-directed RNA polymerase (O39930 whole entry, the tested form may be a part): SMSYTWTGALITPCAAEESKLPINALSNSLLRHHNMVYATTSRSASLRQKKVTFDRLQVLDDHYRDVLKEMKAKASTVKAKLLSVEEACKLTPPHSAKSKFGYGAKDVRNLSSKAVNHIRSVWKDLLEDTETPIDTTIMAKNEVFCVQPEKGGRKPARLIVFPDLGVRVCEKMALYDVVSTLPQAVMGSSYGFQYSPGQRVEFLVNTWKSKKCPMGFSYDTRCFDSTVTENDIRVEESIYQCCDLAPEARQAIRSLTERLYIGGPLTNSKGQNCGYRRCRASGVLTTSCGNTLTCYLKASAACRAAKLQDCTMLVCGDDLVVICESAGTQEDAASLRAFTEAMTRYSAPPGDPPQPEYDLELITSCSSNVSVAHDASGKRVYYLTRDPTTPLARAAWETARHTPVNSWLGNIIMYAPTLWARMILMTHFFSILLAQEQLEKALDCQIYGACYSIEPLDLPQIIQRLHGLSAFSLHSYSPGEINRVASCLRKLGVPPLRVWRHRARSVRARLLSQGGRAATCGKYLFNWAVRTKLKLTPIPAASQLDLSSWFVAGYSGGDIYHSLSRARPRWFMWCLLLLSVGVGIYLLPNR
How it was run: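 HCV genotype 1b (BK) NS5B lacking 47 C-terminal residues, His6-tagged, E. coli-expressed; 7 nM enzyme with 5 µg HCV 3′X RNA template-primer, 50 µM each ATP/GTP/CTP, 2 µM UTP plus [3H]-UTP; pH 7.5 Tris, 5 mM MgCl2. Compounds in DMSO (5% final). 60 min at 25 °C; TCA-precipitable radioactivity read. Triplicate, mean of three experiments.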

| Structure (SMILES) | concentration at 2 h [2] [nM] | EC50 (Hepatitis C virus) [µM] | concentration at 1 h [3] [nM] | IC50 [4] [µM] | CC50 (Huh-5-2) [µM] | selectivity ratio [1] |
| --- | --- | --- | --- | --- | --- | --- |
| CN(C)C(=O)c1ccc(-c2ccc(Cl)cc2)c(COc2ccc(-c3nc4cc(C(=O)O)ccc4n3C3CCCCC3)c(F)c2)c1 | 1800 | 0.16 | 1600 | 0.012 | 26 | 163 |
| O=C(O)c1ccc2c(c1)nc(-c1ccc(OCc3cc(C(=O)NCCO)ccc3-c3ccc(Cl)cc3)cc1F)n2C1CCCCC1 | – | 0.94 | – | 0.021 | 26 | 28 |
| O=C(O)c1ccc2c(c1)nc(-c1ccc(OCc3cc(C(=O)N4CCCCC4)ccc3-c3ccc(Cl)cc3)cc1F)n2C1CCCCC1 | 700 | 0.27 | 2200 | 0.018 | 24 | 89 |
| CN(C)C(=O)c1ccc(COc2ccc(-c3nc4cc(C(=O)O)ccc4n3C3CCCCC3)cc2)c(-c2ccc(Cl)cc2)c1 | – | 0.84 | – | 0.032 | 25 | 30 |
| Cc1nc(COc2ccc(-c3nc4cc(C(=O)O)ccc4n3C3CCCCC3)cc2)c(-c2ccc(Cl)cc2)s1 | – | 6.3 | – | 0.17 | 31 | 4.9 |
| CCN(C(C)=O)c1ccc(-c2ccc(Cl)cc2)c(COc2ccc(-c3nc4cc(C(=O)O)ccc4n3C3CCCCC3)c(F)c2)c1 | 800 | 0.14 | 1500 | 0.019 | 25 | 179 |
| CN(C)C(=O)Nc1ccc(-c2ccc(Cl)cc2)c(COc2ccc(-c3nc4cc(C(=O)O)ccc4n3C3CCCCC3)c(F)c2)c1 | – | 0.62 | – | 0.022 | 25 | 40 |
| CNC(=O)c1ccc(-c2ccc(Cl)cc2)c(COc2ccc(-c3nc4cc(C(=O)O)ccc4n3C3CCCCC3)c(F)c2)c1 | 500 | 0.36 | 700 | 0.012 | 25 | 69 |
| CC(C)C(=O)N(C)c1ccc(-c2ccc(Cl)cc2)c(COc2ccc(-c3nc4cc(C(=O)O)ccc4n3C3CCCCC3)c(F)c2)c1 | 1100 | 0.35 | 1900 | 0.032 | 22 | 63 |
| Cc1nc(-c2ccc(Cl)cc2)c(COc2ccc(-c3nc4cc(C(=O)O)ccc4n3C3CCCCC3)cc2)s1 | – | 2.9 | – | 0.09 | 39 | 13 |
| O=C(O)c1ccc2c(c1)nc(-c1ccc(OCc3cc(C(=O)N4CCC(O)CC4)ccc3-c3ccc(Cl)cc3)cc1F)n2C1CCCCC1 | – | 0.38 | 100 | 0.014 | 26 | 68 |
| O=C(O)c1ccc2c(c1)nc(-c1ccc(OCc3ccccc3-c3ccccc3)cc1C(F)(F)F)n2C1CCCCC1 | – | – | – | 0.93 | – | – |
| CC(=O)N(C)c1ccc(-c2ccc(Cl)cc2)c(COc2ccc(-c3nc4cc(C(=O)O)ccc4n3C3CCCCC3)c(F)c2)c1 | 1100 | 0.15 | 900 | 0.016 | 26 | 173 |
| CC(=O)N(c1ccc(-c2ccc(Cl)cc2)c(COc2ccc(-c3nc4cc(C(=O)O)ccc4n3C3CCCCC3)c(F)c2)c1)C(C)C | 700 | 0.16 | 1100 | 0.021 | 20 | 125 |
| CN(C)S(=O)(=O)c1ccc(-c2ccc(Cl)cc2)c(COc2ccc(-c3nc4cc(C(=O)O)ccc4n3C3CCCCC3)cc2)c1 | – | 0.66 | – | 0.023 | 26 | 39 |
| CC(C)NC(=O)c1ccc(-c2ccc(Cl)cc2)c(COc2ccc(-c3nc4cc(C(=O)O)ccc4n3C3CCCCC3)c(F)c2)c1 | 300 | 0.2 | 1100 | 0.013 | 22 | 110 |
| CC(=O)Nc1ccc(-c2ccc(Cl)cc2)c(COc2ccc(-c3nc4cc(C(=O)O)ccc4n3C3CCCCC3)c(F)c2)c1 | 300 | 0.46 | 1000 | 0.014 | 24 | 52 |
| Cc1ncc(COc2ccc(-c3nc4cc(C(=O)O)ccc4n3C3CCCCC3)cc2)c(-c2ccc(Cl)cc2)n1 | – | 1.5 | – | 0.088 | 24 | 16 |
| COc1cc(OCc2ccccc2-c2ccccc2)ccc1-c1nc2cc(C(=O)O)ccc2n1C1CCCCC1 | – | – | – | 1.1 | – | – |

The next lines start with results.

| concentration at 2 h [2] [nM] | EC50 (Hepatitis C virus) [µM] | concentration at 1 h [3] [nM] | IC50 [4] [µM] | Structure (SMILES) | CC50 (Huh-5-2) [µM] | selectivity ratio [1] |
| --- | --- | --- | --- | --- | --- | --- |
| – | 3.9 | – | 0.15 | O=C(O)c1ccc2c(c1)nc(-c1ccc(OCc3ncccc3-c3ccc(Cl)cc3)cc1)n2C1CCCCC1 | 25 | 6 |
| – | 0.82 | – | 0.041 | N#Cc1ccc(-c2ccc(Cl)cc2)c(COc2ccc(-c3nc4cc(C(=O)O)ccc4n3C3CCCCC3)cc2)c1 | 23 | 28 |
| – | 1.1 | – | 0.029 | O=C(O)c1ccc2c(c1)nc(-c1ccc(OCc3cc(C(=O)NCc4ccccc4)ccc3-c3ccc(Cl)cc3)cc1)n2C1CCCCC1 | 22 | 20 |
| – | 1.6 | – | 0.037 | COc1ccc(-c2ccc(Cl)cc2)c(COc2ccc(-c3nc4cc(C(=O)O)ccc4n3C3CCCCC3)cc2)c1 | 24 | 15 |
| – | 1.3 | – | 0.022 | CC(=O)Nc1ccc(-c2ccc(Cl)cc2)c(COc2ccc(-c3nc4cc(C(=O)O)ccc4n3C3CCCCC3)cc2)c1 | 23 | 18 |
| – | 2.4 | – | 0.1 | COc1ccc(-c2ccc(Cl)cc2COc2ccc(-c3nc4cc(C(=O)O)ccc4n3C3CCCCC3)cc2)cc1 | 25 | – |
| – | 2.5 | – | 0.069 | NC(=O)c1ccc(-c2ccc(Cl)cc2COc2ccc(-c3nc4cc(C(=O)O)ccc4n3C3CCCCC3)cc2)cc1 | > 50 | – |
| – | 1.5 | – | 0.016 | NS(=O)(=O)c1ccc(-c2ccc(Cl)cc2)c(COc2ccc(-c3nc4cc(C(=O)O)ccc4n3C3CCCCC3)cc2)c1 | 27 | 18 |
| – | 3.4 | – | 0.098 | Cc1ccc(-c2ccc(Cl)cc2COc2ccc(-c3nc4cc(C(=O)O)ccc4n3C3CCCCC3)cc2)cc1 | 25 | – |
| – | 0.53 | – | 0.018 | CNC(=O)c1ccc(-c2ccc(Cl)cc2)c(COc2ccc(-c3nc4cc(C(=O)O)ccc4n3C3CCCCC3)cc2)c1 | 25 | 47 |
| – | 1.3 | – | 0.055 | N#Cc1ccc(-c2ccc(Cl)cc2COc2ccc(-c3nc4cc(C(=O)O)ccc4n3C3CCCCC3)cc2)cc1 | 26 | – |
| – | 6.5 | – | 0.48 | O=C(O)c1ccc2c(c1)nc(-c1ccc(OCc3cc(Cl)ccc3-c3cccc(Cl)c3)cc1)n2C1CCCCC1 | 32 | – |
| – | 0.37 | – | 0.015 | CN(C)C(=O)c1ccc(-c2ccc(Cl)cc2)c(COc2ccc(-c3nc4cc(C(=O)O)ccc4n3C3CCCCC3)cc2)c1 | 28 | 76 |
| – | 1.2 | – | 0.053 | O=C(O)c1ccc2c(c1)nc(-c1ccc(OCc3cccnc3-c3ccc(Cl)cc3)cc1)n2C1CCCCC1 | > 50 | > 41 |
| – | 3 | – | 0.05 | O=C(O)c1ccc2c(c1)nc(-c1ccc(OCc3cc(Cl)ccc3-c3ccc(Cl)cc3)cc1)n2C1CCCCC1 | 26 | 13 |
| – | – | – | 0.1 | O=C(O)c1ccc2c(c1)nc(-c1ccc(OCc3ccccc3-c3ccccc3)cc1F)n2C1CCCCC1 | – | – |
| – | 0.79 | – | 0.013 | NC(=O)c1ccc(-c2ccc(Cl)cc2)c(COc2ccc(-c3nc4cc(C(=O)O)ccc4n3C3CCCCC3)cc2)c1 | 26 | 33 |
| – | 2.6 | – | 0.29 | O=C(O)c1ccc2c(c1)nc(-c1ccc(OCc3cc(Cl)ccc3-c3cccnc3)cc1)n2C1CCCCC1 | – | – |
| – | > 10 | – | 0.024 | O=C(O)c1ccc(-c2ccc(Cl)cc2)c(COc2ccc(-c3nc4cc(C(=O)O)ccc4n3C3CCCCC3)cc2)c1 | > 50 | – |
| – | 3.7 | – | 0.2 | O=C(O)c1ccc2c(c1)nc(-c1ccc(OCc3cc(Cl)ccc3-c3ccccc3)cc1)n2C1CCCCC1 | 25 | – |
| – | 0.34 | – | 0.018 | CC(=O)c1ccc(-c2ccc(Cl)cc2)c(COc2ccc(-c3nc4cc(C(=O)O)ccc4n3C3CCCCC3)cc2)c1 | 24 | 71 |
| – | – | – | 0.38 | O=C(O)c1ccc2c(c1)nc(-c1ccc(OCc3ccccc3-c3ccccc3)c(F)c1)n2C1CCCCC1 | – | – |
| – | 2.6 | – | 0.063 | CN(C)c1ccc(-c2ccc(Cl)cc2)c(COc2ccc(-c3nc4cc(C(=O)O)ccc4n3C3CCCCC3)cc2)c1 | 30 | 12 |
| – | – | – | 0.35 | O=C(O)c1ccc2c(c1)nc(-c1ccc(OCc3ccccc3-c3ccccc3)cc1Cl)n2C1CCCCC1 | – | – |
| – | 3.2 | – | 0.078 | O=C(O)c1ccc2c(c1)nc(-c1ccc(OCc3ccccc3-c3ccc(Cl)cc3)cc1)n2C1CCCCC1 | 35 | 11 |
